Source: ChEMBL document CHEMBL1122644, “Ring-substituted 1,2-dialkylated 1,2-bis(hydroxyphenyl)ethanes. 2. Synthesis and estrogen receptor binding affinity of 4,4'-, 5,5'-, and 6,6'-disubstituted metahexestrols” (J Med Chem, 1984)
One block for each compound: values may come before it.

Tests used:
[1] = target: Estrogen receptor (Bos taurus) (UniProt Q9XSB5+P49884); assay: Relative binding affinity for calf uterine estrogen receptor is the ratio of molar concentrations of 17-beta-estradiol and compound required to decrease amount of bound [3H]-E2 by 50% X 100.; format: protein assay
Procedure, shortened: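 Calf uterine cytosol incubated with [3H]estradiol and competitor at 4 °C for 16 h. Free ligand removed with dextran-coated charcoal, then centrifuged and a supernatant aliquot counted. Six competitor concentrations chosen to span 50% competition on a semilog plot. Molar concentrations of unlabeled estradiol and test compound giving 50% reduction in binding were read from the plot.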

[2] = target: T1, Estrogen receptor (Mus musculus) (UniProt O08537+P19785); assay: Anti-estrogenic activity in mouse uterotrophic assay at 0 ug; format: functional; parameters: unit not given here
Procedure, shortened: (§1)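 Immature female NMRI mice, 20 days old (14.5 ± 1.2 g), randomized into groups of 10. Test compound in olive oil (0.1 mL) given subcutaneously daily for 3 days alongside estrone stimulation. Uteri removed 24 h after last injection, fixed in Bouin's solution, washed, dried and weighed. Readout is inhibition of estrone-stimulated uterine growth.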

[3] = target: T1, Estrogen receptor (Mus musculus); assay: Anti-estrogenic activity in mouse uterotrophic assay at 10 ug; format: functional; parameters: unit not given here; procedure, shortened: as §1
[4] = target: T1, Estrogen receptor (Mus musculus); assay: Anti-estrogenic activity in mouse uterotrophic assay at 100 ug; format: functional; parameters: unit not given here; procedure, shortened: as §1
[5] = target: T1, Estrogen receptor (Mus musculus); assay: (§2) Anti-estrogenic activity in mouse uterotrophic assay at 1 ug; format: functional; procedure, shortened: as §1
[6] = target: T1, Estrogen receptor (Mus musculus); assay: Estrogenic activity in mouse uterotrophic assay at 0 ug; format: functional; parameters: unit not given here
Procedure, shortened: (§3)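 Uterotrophic test in 20-day-old immature female NMRI mice (14.5 ± 1.2 g), 10 per group. Daily s.c. injections of compound in 0.1 mL olive oil for 3 days. Uteri excised 24 h after final dose, Bouin-fixed, washed, dried and weighed to measure stimulation of uterine growth.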

[7] = target: T1, Estrogen receptor (Mus musculus); assay: Estrogenic activity in mouse uterotrophic assay at 1 ug; format: functional; procedure, shortened: as §3
[8] = target: T1, Estrogen receptor (Mus musculus); assay: Estrogenic activity in mouse uterotrophic assay at 10 ug; format: functional; parameters: unit not given here; procedure, shortened: as §3
[9] = target: T1, Estrogen receptor (Mus musculus); assay: Estrogenic activity in mouse uterotrophic assay at 100 ug; format: functional; parameters: unit not given here; procedure, shortened: as §3
[10] = target: T1, Estrogen receptor (Mus musculus); assay: Estrogenic activity in mouse uterotrophic assay at 1000 ug; format: functional; parameters: unit not given here; procedure, shortened: as §3
[11] = target: T1, Estrogen receptor (Mus musculus); assay: as §2; format: functional; parameters: unit not given here; procedure, shortened: as §1
[12] = target: T1, Estrogen receptor (Mus musculus); assay: Anti-estrogenic activity in mouse uterotrophic assay at 25 ug; format: functional; procedure, shortened: as §1
[13] = target: T1, Estrogen receptor (Mus musculus); assay: Anti-estrogenic activity in mouse uterotrophic assay at 250 ug; format: functional; procedure, shortened: as §1
[14] = target: T1, Estrogen receptor (Mus musculus); assay: Anti-estrogenic activity in mouse uterotrophic assay at 5 ug; format: functional; procedure, shortened: as §1
[15] = target: T1, Estrogen receptor (Mus musculus); assay: Anti-estrogenic activity in mouse uterotrophic assay at 50 ug; format: functional; procedure, shortened: as §1
[16] = target: T1, Estrogen receptor (Mus musculus); assay: Estrogenic activity in mouse uterotrophic assay at 8 ug; format: functional; procedure, shortened: as §3
[17] = target: T1, Estrogen receptor (Mus musculus); assay: Estrogenic activity in mouse uterotrophic assay at 80 ug; format: functional; procedure, shortened: as §3
[18] = target: T1, Estrogen receptor (Mus musculus); assay: Estrogenic activity in mouse uterotrophic assay at 800 ug; format: functional; procedure, shortened: as §3
[19] = target: T1, Estrogen receptor (Mus musculus); assay: Estrogenic activity in mouse uterotrophic assay at 16 ug; format: functional; procedure, shortened: as §3
[20] = target: T1, Estrogen receptor (Mus musculus); assay: Estrogenic activity in mouse uterotrophic assay at 2 ug; format: functional; procedure, shortened: as §3
[21] = target: T1, Estrogen receptor (Mus musculus); assay: Estrogenic activity in mouse uterotrophic assay at 240 ug; format: functional; procedure, shortened: as §3
[22] = target: T1, Estrogen receptor (Mus musculus); assay: Anti-estrogenic activity as inhibition of estrone-stimulated uterine growth in mice at 50 mg/kg; format: functional, organism-based; parameters: dose 50 mg/kg; procedure, shortened: as §1
[23] = target: T1, Estrogen receptor (Mus musculus); assay: Anti-estrogenic activity as inhibition of estrone-stimulated uterine growth in mice at 5 mg/kg; format: functional, organism-based; parameters: dose 5 mg/kg; procedure, shortened: as §1
[24] = target: T1, Estrogen receptor (Mus musculus); assay: Anti-estrogenic activity as inhibition of estrone-stimulated uterine growth in mice at 25 mg/kg; format: functional, organism-based; parameters: dose 25 mg/kg; procedure, shortened: as §1
[25] = target: T1, Estrogen receptor (Mus musculus); assay: Anti-estrogenic activity as inhibition of estrone-stimulated uterine growth in mice at 100 mg/kg; format: functional, organism-based; parameters: dose 100 mg/kg; procedure, shortened: as §1
[26] = target: T1, Estrogen receptor (Mus musculus); assay: Anti-estrogenic activity as inhibition of estrone-stimulated uterine growth in mice at 1 mg/kg; format: functional, organism-based; parameters: dose 1 mg/kg; procedure, shortened: as §1
[27] = target: T1, Estrogen receptor (Mus musculus); assay: Anti-estrogenic activity as inhibition of estrone-stimulated uterine growth in mice at 250 mg/kg; format: functional, organism-based; parameters: dose 250 mg/kg; procedure, shortened: as §1
[28] = target: T1, Estrogen receptor (Mus musculus); assay: Anti-estrogenic activity as inhibition of estrone-stimulated uterine growth in mice at 10 mg/kg; format: functional, organism-based; parameters: dose 10 mg/kg; procedure, shortened: as §1
[29] = target: T1, Estrogen receptor (Mus musculus); assay: Estrogenic activity in mouse uterotrophic assay at 0.1 ug; format: functional; procedure, shortened: as §3

T1 sequence (O08537 whole entry, looked up): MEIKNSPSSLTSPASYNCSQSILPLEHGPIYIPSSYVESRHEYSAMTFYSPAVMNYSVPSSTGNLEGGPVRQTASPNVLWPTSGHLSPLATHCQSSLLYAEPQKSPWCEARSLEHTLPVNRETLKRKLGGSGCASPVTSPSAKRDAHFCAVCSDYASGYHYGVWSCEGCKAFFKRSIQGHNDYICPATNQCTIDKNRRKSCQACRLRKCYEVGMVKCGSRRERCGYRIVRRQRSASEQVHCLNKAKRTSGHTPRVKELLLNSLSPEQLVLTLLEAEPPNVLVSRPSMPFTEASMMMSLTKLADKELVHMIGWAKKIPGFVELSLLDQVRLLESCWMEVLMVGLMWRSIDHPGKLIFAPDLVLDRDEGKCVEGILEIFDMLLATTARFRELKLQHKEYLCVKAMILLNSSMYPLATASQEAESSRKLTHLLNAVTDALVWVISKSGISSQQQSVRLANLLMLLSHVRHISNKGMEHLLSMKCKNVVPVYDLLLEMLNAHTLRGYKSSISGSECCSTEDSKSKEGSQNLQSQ
T1 sequence (P19785 whole entry, looked up): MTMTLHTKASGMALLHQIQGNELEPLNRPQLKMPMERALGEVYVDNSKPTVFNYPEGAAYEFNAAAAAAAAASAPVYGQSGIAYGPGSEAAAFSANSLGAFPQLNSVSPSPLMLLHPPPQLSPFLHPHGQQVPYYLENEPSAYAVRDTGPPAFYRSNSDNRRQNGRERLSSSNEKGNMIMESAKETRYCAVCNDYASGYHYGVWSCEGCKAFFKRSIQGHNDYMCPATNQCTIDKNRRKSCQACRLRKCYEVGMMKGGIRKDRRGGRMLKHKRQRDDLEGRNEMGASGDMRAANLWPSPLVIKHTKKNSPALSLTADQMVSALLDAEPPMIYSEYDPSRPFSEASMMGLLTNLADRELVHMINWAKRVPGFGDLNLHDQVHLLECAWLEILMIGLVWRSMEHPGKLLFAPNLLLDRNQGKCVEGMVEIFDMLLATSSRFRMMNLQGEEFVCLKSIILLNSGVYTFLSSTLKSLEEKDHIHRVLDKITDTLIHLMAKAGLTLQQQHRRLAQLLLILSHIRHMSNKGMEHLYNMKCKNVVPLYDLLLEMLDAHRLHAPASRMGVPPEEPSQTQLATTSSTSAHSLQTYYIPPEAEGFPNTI

Structure (SMILES): CCOCc1cc(C(CC)C(CC)c2ccc(O)c(COCC)c2)ccc1O (stereo not given)
RBA [1]: 0.18

Structure (SMILES): CCC(c1cc(O)ccc1F)C(CC)c1cc(O)ccc1F (stereo not given)
RBA [1]: 7
Activity [2]: 13.7
Activity [3]: 38.9
Activity [4]: 41.2
Activity [5]: 37.8
Activity [6]: 13.1
Activity [7]: 15.5
Activity [8]: 23.2
Activity [9]: 39
Activity [10]: 34.6

Structure (SMILES): CC[C@H](c1ccc(O)cc1)[C@@H](CC)c1ccc(O)cc1
RBA [1]: 27

Structure (SMILES): CCC(c1cc(O)cc(Cl)c1)C(CC)c1cc(O)cc(Cl)c1 (stereo not given)
RBA [1]: 0.03

Structure (SMILES): CCC(c1ccc(CO)c(O)c1)C(CC)c1ccc(CO)c(O)c1 (stereo not given)
RBA [1]: 0.03

Structure (SMILES): CCC(c1ccc(O)c([N+](=O)[O-])c1)C(CC)c1ccc(O)c([N+](=O)[O-])c1 (stereo not given)
RBA [1]: 0.14

Structure (SMILES): CCC(c1cc(O)cc(O)c1)C(CC)c1cc(O)cc(O)c1 (stereo not given)
RBA [1]: 0.01

Structure (SMILES): CCC(c1ccc([N+](=O)[O-])c(O)c1)C(CC)c1ccc([N+](=O)[O-])c(O)c1 (stereo not given)
RBA [1]: 0.02

Structure (SMILES): CCC(c1ccc(O)cc1Cl)C(CC)c1ccc(O)cc1Cl (stereo not given)
RBA [1]: 2.2

Structure (SMILES): CCC(c1ccc(C(C)=O)c(O)c1)C(CC)c1ccc(C(C)=O)c(O)c1 (stereo not given)
RBA [1]: < 0.01

Structure (SMILES): CCOCc1ccc(C(CC)C(CC)c2ccc(COCC)c(O)c2)cc1O (stereo not given)
RBA [1]: < 0.01

Second part, the compound after the results:

RBA [1]: 1.1
Activity [2]: 13.5
Activity [11]: 34.2
Activity [4]: 22.4
Activity [12]: 28.6
Activity [13]: 24.4
Activity [14]: 30.2
Activity [15]: 24.7
Activity [16]: 18.5
Activity [17]: 31.8
Activity [18]: 32.6
Activity [6]: 8.7
Activity [19]: 25.4
Activity [20]: 8.9
Activity [21]: 32.8
inhibition [22]: 50%
inhibition [23]: 25%
inhibition [24]: 32%
inhibition [25]: 60%
inhibition [26]: 7%
inhibition [27]: 51%
Structure (SMILES): CCC(c1ccc(F)c(O)c1)C(CC)c1ccc(F)c(O)c1 (stereo not given)

RBA [1]: 0.17
Structure (SMILES): CCC(c1ccc(O)c(I)c1)C(CC)c1ccc(O)c(I)c1 (stereo not given)

RBA [1]: < 0.01
Structure (SMILES): CCC(c1ccc(N(C)C)c(O)c1)C(CC)c1ccc(N(C)C)c(O)c1 (stereo not given)

RBA [1]: 0.73
Activity [2]: 14.8
Activity [11]: 34.3
Activity [3]: 39.6
Activity [4]: 41.8
Activity [6]: 13.9
Activity [7]: 21.7
Activity [8]: 45
Activity [9]: 46.2
Activity [10]: 43.5
inhibition [28]: 3%
inhibition [26]: 24%
Activity [29]: 14.3
Structure (SMILES): CCC(c1ccc(C)c(O)c1)C(CC)c1ccc(C)c(O)c1 (stereo not given)

RBA [1]: 1.2
Structure (SMILES): CCc1cc(C(CC)C(CC)c2ccc(O)c(CC)c2)ccc1O (stereo not given)

RBA [1]: 8.1
Structure (SMILES): CCC(c1ccc(O)c(C)c1)C(CC)c1ccc(O)c(C)c1 (stereo not given)

RBA [1]: 0.52
Activity [2]: 14.8
Activity [11]: 33
Activity [3]: 41.7
Activity [4]: 42.3
Activity [6]: 13.9
Activity [8]: 19.9
Activity [9]: 19.5
Activity [10]: 36.6
inhibition [26]: 29%
Structure (SMILES): CCC(c1ccc(N)c(O)c1)C(CC)c1ccc(N)c(O)c1 (stereo not given)

RBA [1]: < 0.01
Structure (SMILES): CCC(c1ccc(I)c(O)c1)C(CC)c1ccc(I)c(O)c1 (stereo not given)

RBA [1]: < 0.01
Structure (SMILES): CCC(c1ccc(O)c(N(C)C)c1)C(CC)c1ccc(O)c(N(C)C)c1 (stereo not given)
